EC50 data for three compounds are collected here from ChEMBL document CHEMBL3044905, “Level of catechin, myricetin, quercetin and isoquercitrin in buckwheat (Fagopyrum esculentum Moench), changes of their levels during vegetation and their effect on the growth of selected weeds” (J Agric Food Chem, 2009).

Holding throughout (type): functional, organism-based
Assay [1] has as its system Amaranthus retroflexus. Description: Phytotoxic activity against Amaranthus retroflexus assessed as inhibition of hypocotyl growth at 22 +/-2 degC after 72 hr. Put shortly: (§1)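 Test solutions were made in 90% methanol and applied to filter paper in Petri dishes, with a methanol-only control. Concentrations ranged from 1 to 5000 or 10000 µmol, depending on the compound. After 72 h incubation, root and hypocotyl lengths were measured on at least three replicate plates per concentration. Percentage influence was calculated relative to a distilled-water control, and EC50 (µM) was reported with R2.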

Assay [2] deals with Echinochloa crus-galli. Put plainly: Phytotoxic activity against Echinochloa crus-galli (barnyard grass) assessed as inhibition of hypocotyl growth at 22 +/-2 degC after 72 hr. Put shortly: as §1
Assay [3] has as its system Trifolium repens. Put plainly: Phytotoxic activity against Trifolium repens assessed as inhibition of hypocotyl growth at 22 +/-2 degC after 72 hr. In a few lines:
as §1

In assay [4] the test system is Plantago lanceolata. Put plainly: Phytotoxic activity against Plantago lanceolata assessed as inhibition of hypocotyl growth at 22 +/-2 degC after 72 hr. Put shortly:
as §1

Assay [5] deals with Sinapis alba. Description: Phytotoxic activity against Sinapis alba assessed as inhibition of hypocotyl growth at 22 +/-2 degC after 72 hr. Put shortly:
as §1

Assay [6] deals with Sinapis alba. Description: Phytotoxic activity against Sinapis alba assessed as inhibition of root growth at 22 +/-2 degC after 72 hr. In a few lines:
as §1

Assay [7] has as its system Amaranthus retroflexus. Description: Phytotoxic activity against Amaranthus retroflexus assessed as inhibition of root growth at 22 +/-2 degC after 72 hr. Put shortly:
as §1

The test system of assay [8] is Achillea millefolium. Put plainly: Phytotoxic activity against Achillea millefolium assessed as inhibition of root growth at 22 +/-2 degC after 72 hr. Put shortly:
as §1

Assay [9] relates to Plantago lanceolata. Put plainly: Phytotoxic activity against Plantago lanceolata assessed as inhibition of root growth at 22 +/-2 degC after 72 hr. Put shortly:
as §1

In assay [10] the test system is Trifolium repens. Description: Phytotoxic activity against Trifolium repens assessed as inhibition of root growth at 22 +/-2 degC after 72 hr. In a few lines:
as §1

Assay [11] has as its system Achillea millefolium. Put plainly: Phytotoxic activity against Achillea millefolium assessed as inhibition of hypocotyl growth at 22 +/-2 degC after 72 hr. Put shortly:
as §1

Assay [12] relates to Lolium perenne. Description: Phytotoxic activity against Lolium perenne (perennial ryegrass) assessed as inhibition of hypocotyl growth at 22 +/-2 degC after 72 hr. Put shortly:
as §1

The subject of assay [13] is Echinochloa crus-galli. Put plainly: Phytotoxic activity against Echinochloa crus-galli (barnyard grass) assessed as inhibition of root growth at 22 +/-2 degC after 72 hr. In a few lines:
as §1

Assay [14] has as its system Lolium perenne. Description: Phytotoxic activity against Lolium perenne (perennial ryegrass) assessed as inhibition of root growth at 22 +/-2 degC after 72 hr. Put shortly: as §1

What is called EC50 is the midpoint of the concentration-response curve. For `Oc1cc(O)c2c(c1)O[C@H](c1ccc(O)c(O)c1)[C@@H](O)C2` [CIANIDANOL], the EC50 with Amaranthus retroflexus [1] was 9300 µM; in the assay with Echinochloa crus-galli [2], 148 µM; with Trifolium repens [3], 169 µM; in the assay on Plantago lanceolata [4], 360 µM; with Sinapis alba [5], 780 µM; with Sinapis alba [6], 445 µM. The half-maximal effective concentration (EC50) with Amaranthus retroflexus [7] is 2830 µM; with Achillea millefolium [8] it was 472 µM; in the assay with Plantago lanceolata [9] it was 55 µM; in the assay with Trifolium repens [10] it was 433 µM; with Achillea millefolium [11], 527 µM; in the assay with Lolium perenne [12] it was 120 µM. Moreover, the concentration giving a half-maximal response (EC50) turned out to be 362 µM with Echinochloa crus-galli [13] and 377 µM in the assay on Lolium perenne [14].
Consider `O=c1c(O[C@@H]2O[C@H](CO)[C@@H](O)[C@H](O)[C@H]2O)c(-c2ccc(O)c(O)c2)oc2cc(O)cc(O)c12` [ISOQUERCETIN], for which the EC50 stood at 35200 µM in the assay with Echinochloa crus-galli [2]; 37100 µM with Plantago lanceolata [4]; 9560 µM in the assay on Sinapis alba [5]; 5910 µM with Sinapis alba [6]; 54600 µM in the assay with Plantago lanceolata [9]; 33800 µM in the assay on Lolium perenne [12]. For the same compound, the concentration giving a half-maximal response (EC50) worked out at 89100 µM in the assay with Echinochloa crus-galli [13] and 90100 µM in the assay on Lolium perenne [14].
As for `O=c1c(O)c(-c2ccc(O)c(O)c2)oc2cc(O)cc(O)c12` [QUERCETIN], the EC50 was found to be 12800 µM in the assay with Sinapis alba [5], 7050 µM with Sinapis alba [6], 183 µM in the assay on Lolium perenne [12] and 273 µM in the assay with Lolium perenne [14].
